Values after ≈ are worked out from the molar mass of the structure shown.
Columns and labels:
Type in all cases: functional
Pseudomonas aeruginosa [1] = assay: Antimicrobial activity against beta-lactam resistant Pseudomonas aeruginosa PAO1 by broth microdilution method
Method in brief: (§1)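 Broth microdilution MICs per CLSI M100-S18, over 0.12 to 256 μg/ml. Strains are PAO1 and its mutants. oprD mutants were selected overnight on Mueller-Hinton agar with 4 μg/ml imipenem, passaged antibiotic-free, then confirmed by oprD amplification and sequencing. PAO1 and ATCC 27853 were run alongside as quality controls.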

Pseudomonas aeruginosa [2] = assay: Antimicrobial activity against beta-lactam resistant Pseudomonas aeruginosa PAO1 deficient in ampD gene selected in vitro after antipseudomonal treatment of intensive care unit patient by broth microdilution method; method in brief: as §1
Pseudomonas aeruginosa [3] = assay: Antimicrobial activity against beta-lactam resistant Pseudomonas aeruginosa PAO1 deficient in ampD and ampDh3 gene selected in vitro after antipseudomonal treatment of intensive care unit patient by broth microdilution method; method in brief: as §1
Pseudomonas aeruginosa [4] = assay: Antimicrobial activity against beta-lactam resistant Pseudomonas aeruginosa PAO1 deficient in ampD, […] gene selected in vitro after antipseudomonal treatment of intensive care unit patient by broth microdilution method; method in brief: as §1
Pseudomonas aeruginosa [5] = assay: Antimicrobial activity against beta-lactam resistant Pseudomonas aeruginosa PAO1 deficient in ampD and dacB gene selected in vitro after antipseudomonal treatment of intensive care unit patient by broth microdilution method; method in brief: as §1
Pseudomonas aeruginosa [6] = assay: Antimicrobial activity against beta-lactam resistant Pseudomonas aeruginosa PAOD1 harboring oprD spontaneous mutant selected in vitro after antipseudomonal treatment of intensive care unit patient by broth microdilution method; method in brief: as §1
Pseudomonas aeruginosa [7] = assay: Antimicrobial activity against beta-lactam resistant Pseudomonas aeruginosa PAOD2 harboring oprD spontaneous mutant selected in vitro after antipseudomonal treatment of intensive care unit patient by broth microdilution method; method in brief: as §1
Pseudomonas aeruginosa [8] = assay: Antimicrobial activity against beta-lactam resistant Pseudomonas aeruginosa PAOD3 harboring oprD spontaneous mutant selected in vitro after antipseudomonal treatment of intensive care unit patient by broth microdilution method; method in brief: as §1
Pseudomonas aeruginosa [9] = assay: Antimicrobial activity against beta-lactam resistant Pseudomonas aeruginosa PAOD1 harboring oprD spontaneous mutant and deficient in ampD gene selected in vitro after antipseudomonal treatment of intensive care unit patient by broth microdilution method; method in brief: as §1
Pseudomonas aeruginosa [10] = assay: Antimicrobial activity against beta-lactam resistant Pseudomonas aeruginosa PAOD2 harboring oprD spontaneous mutant and deficient in ampD gene by selected in vitro after antipseudomonal treatment of intensive care unit patient by broth microdilution method; method in brief: as §1
Pseudomonas aeruginosa [11] = assay: Antimicrobial activity against beta-lactam resistant beta-lactam resistant Pseudomonas aeruginosa PAOD3 harboring oprD spontaneous mutant and deficient in ampD gene selected in vitro after antipseudomonal treatment of intensive care unit patient by broth microdilution method; method in brief: as §1
Pseudomonas aeruginosa [12] = assay: Antimicrobial activity against beta-lactam resistant Pseudomonas aeruginosa PAOD1 harboring oprD spontaneous mutant and deficient in dacB gene selected in vitro after antipseudomonal treatment of intensive care unit patient by broth microdilution method; method in brief: as §1
Pseudomonas aeruginosa [13] = assay: Antimicrobial activity against beta-lactam resistant Pseudomonas aeruginosa PAOD2 harboring oprD spontaneous mutant and deficient in dacB gene selected in vitro after antipseudomonal treatment of intensive care unit patient by broth microdilution method; method in brief: as §1
Pseudomonas aeruginosa [14] = assay: Antimicrobial activity against beta-lactam resistant Pseudomonas aeruginosa PAOD3 harboring oprD spontaneous mutant and deficient in dacB gene selected in vitro after antipseudomonal treatment of intensive care unit patient by broth microdilution method; method in brief: as §1
Pseudomonas aeruginosa [15] = assay: Antimicrobial activity against Pseudomonas aeruginosa clinical isolate selected in vitro after antipseudomonal treatment of intensive care unit patient by broth microdilution method
Method in brief: (§2)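 MICs by standard CLSI broth microdilution (M100-S18) at 0.12 to 256 μg/ml. The isolates are sequential P. aeruginosa isolates that emerged during antipseudomonal therapy of patients in a Spanish ICU (2002–2003). P. aeruginosa PAO1 and ATCC 27853 were run in parallel for quality control.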

Pseudomonas aeruginosa [16] = assay: Antimicrobial activity against Ceftazidime resistant Pseudomonas aeruginosa clinical isolate selected in vitro after antipseudomonal treatment of intensive care unit patient by broth microdilution method; method in brief: as §2
Pseudomonas aeruginosa [17] = assay: Antimicrobial activity against cefipime resistant Pseudomonas aeruginosa clinical isolate selected in vitro after antipseudomonal treatment of intensive care unit patient by broth microdilution method; method in brief: as §2
Pseudomonas aeruginosa [18] = assay: Antimicrobial activity against PIP-tazobactam resistant Pseudomonas aeruginosa clinical isolate selected in vitro after antipseudomonal treatment of intensive care unit patient by broth microdilution method; method in brief: as §2
Pseudomonas aeruginosa [19] = assay: Antimicrobial activity against Imipenem resistant Pseudomonas aeruginosa clinical isolate selected in vitro after antipseudomonal treatment of intensive care unit patient by broth microdilution method; method in brief: as §2
Pseudomonas aeruginosa [20] = assay: Antimicrobial activity against meropenem resistant Pseudomonas aeruginosa clinical isolate selected in vitro after antipseudomonal treatment of intensive care unit patient by broth microdilution method; method in brief: as §2
Pseudomonas aeruginosa [21] = assay: Antimicrobial activity against ciprofloxacin resistant Pseudomonas aeruginosa clinical isolate selected in vitro after antipseudomonal treatment of intensive care unit patient by broth microdilution method; method in brief: as §2
Pseudomonas aeruginosa [22] = assay: Antimicrobial activity against multidrug resistant Pseudomonas aeruginosa clinical isolate selected in vitro after antipseudomonal treatment of intensive care unit patient by broth microdilution method; method in brief: as §2
Pseudomonas aeruginosa [23] = assay: Antimicrobial activity against pan-beta-lactam resistant Pseudomonas aeruginosa clinical isolate selected in vitro after antipseudomonal treatment of intensive care unit patient by broth microdilution method; method in brief: as §2
Pseudomonas aeruginosa [24] = assay: Antimicrobial activity against Pseudomonas aeruginosa AmpC overexpressing clinical isolate selected in vitro after antipseudomonal treatment of intensive care unit patient by broth microdilution method; method in brief: as §2
Pseudomonas aeruginosa [25] = assay: Antimicrobial activity against Pseudomonas aeruginosa by after 18-20 hrs agar dilution method
Pseudomonas aeruginosa [26] = assay: Antimicrobial activity against cefipime resistant Pseudomonas aeruginosa by microdilution method
Pseudomonas aeruginosa [27] = assay: Antimicrobial activity against cefipime resistant Pseudomonas aeruginosa overexpressing MexXY-OprM gene by microdilution method
Pseudomonas aeruginosa [28] = assay: Antimicrobial activity against metallo beta-lactamase producing Pseudomonas aeruginosa isolates
Pseudomonas aeruginosa [29] = assay: Antimicrobial activity against extended spectrum beta-lactamase producing Pseudomonas aeruginosa isolates by broth microdilution method
Pseudomonas aeruginosa [30] = assay: Antimicrobial activity against beta-lactam resistant Pseudomonas aeruginosa PA01 deficient in dacB gene by broth microdilution method; method in brief: as §1
Pseudomonas aeruginosa [31] = assay: Antimicrobial activity against Pseudomonas aeruginosa clinical isolate assessed as resistant isolates selected in vitro after antipseudomonal treatment of intensive care unit patient by CLSI method

Cn1c(N)c(NC(=O)NCCN)c[n+]1CC1=C(C(=O)O)N2C(=O)[C@@H](NC(=O)/C(=N\OC(C)(C)C(=O)[O-])c3nsc(N)n3)[C@H]2SC1 [CEFTOLOZANE]
MIC (Pseudomonas aeruginosa [1]): 0.5 µg/mL (≈ 0.75 µM)
MIC (Pseudomonas aeruginosa [2]): 0.5 µg/mL (≈ 0.75 µM)
MIC (Pseudomonas aeruginosa [3]): 1 µg/mL (≈ 1.5 µM)
MIC (Pseudomonas aeruginosa [4]): 1 µg/mL (≈ 1.5 µM)
MIC (Pseudomonas aeruginosa [5]): 2 µg/mL (≈ 3 µM)
MIC (Pseudomonas aeruginosa [6]): 0.5 µg/mL (≈ 0.75 µM)
MIC (Pseudomonas aeruginosa [7]): 0.5 µg/mL (≈ 0.75 µM)
MIC (Pseudomonas aeruginosa [8]): 0.5 µg/mL (≈ 0.75 µM)
MIC (Pseudomonas aeruginosa [9]): 0.5 µg/mL (≈ 0.75 µM)
MIC (Pseudomonas aeruginosa [10]): 0.5 µg/mL (≈ 0.75 µM)
MIC (Pseudomonas aeruginosa [11]): 0.5 µg/mL (≈ 0.75 µM)
MIC (Pseudomonas aeruginosa [12]): 0.5 µg/mL (≈ 0.75 µM)
MIC (Pseudomonas aeruginosa [13]): 0.5 µg/mL (≈ 0.75 µM)
MIC (Pseudomonas aeruginosa [14]): 0.5 µg/mL (≈ 0.75 µM)
MIC50 (Pseudomonas aeruginosa [15]): 0.5 µg/mL (≈ 0.75 µM)
MIC80 (Pseudomonas aeruginosa [15]): 0.53 µg/mL (≈ 0.795 µM)
MIC90 (Pseudomonas aeruginosa [15]): 2 µg/mL (≈ 3 µM)
GM MIC (Pseudomonas aeruginosa [16]): 0.94 µg/mL
MIC50 (Pseudomonas aeruginosa [16]): 1 µg/mL (≈ 1.5 µM)
MIC90 (Pseudomonas aeruginosa [16]): 4 µg/mL (≈ 6 µM)
GM MIC (Pseudomonas aeruginosa [17]): 0.91 µg/mL
MIC50 (Pseudomonas aeruginosa [17]): 1 µg/mL (≈ 1.5 µM)
MIC90 (Pseudomonas aeruginosa [17]): 4 µg/mL (≈ 6 µM)
GM MIC (Pseudomonas aeruginosa [18]): 1.59 µg/mL
MIC50 (Pseudomonas aeruginosa [18]): 1 µg/mL
MIC90 (Pseudomonas aeruginosa [18]): 4 µg/mL
GM MIC (Pseudomonas aeruginosa [19]): 0.84 µg/mL
MIC50 (Pseudomonas aeruginosa [19]): 0.5 µg/mL (≈ 0.75 µM)
MIC90 (Pseudomonas aeruginosa [19]): 4 µg/mL (≈ 6 µM)
GM MIC (Pseudomonas aeruginosa [20]): 0.86 µg/mL
MIC50 (Pseudomonas aeruginosa [20]): 0.5 µg/mL (≈ 0.75 µM)
MIC90 (Pseudomonas aeruginosa [20]): 4 µg/mL (≈ 6 µM)
MIC (Pseudomonas aeruginosa [21]): 0.88 µg/mL (≈ 1.32 µM)
MIC50 (Pseudomonas aeruginosa [21]): 1 µg/mL (≈ 1.5 µM)
MIC90 (Pseudomonas aeruginosa [21]): 4 µg/mL (≈ 6 µM)
MIC (Pseudomonas aeruginosa [22]): 1.83 µg/mL (≈ 2.74 µM)
MIC (Pseudomonas aeruginosa [23]): 2.53 µg/mL (≈ 3.79 µM)
MIC (Pseudomonas aeruginosa [24]): 0.71 µg/mL (≈ 1.06 µM)
MIC50 (Pseudomonas aeruginosa [24]): 1 µg/mL (≈ 1.5 µM)
MIC90 (Pseudomonas aeruginosa [24]): 4 µg/mL (≈ 6 µM)
Ratio (Pseudomonas aeruginosa [25]): -0.5
MIC (Pseudomonas aeruginosa [26]): 1 µg/mL (≈ 1.5 µM)
MIC (Pseudomonas aeruginosa [27]): 1 µg/mL (≈ 1.5 µM)
Ratio (Pseudomonas aeruginosa [28]): 0.25
MIC (Pseudomonas aeruginosa [29]): > 8 µg/mL
MIC (Pseudomonas aeruginosa [30]): 1 µg/mL (≈ 1.5 µM)

C[C@@H](O)[C@H]1C(=O)N2C(C(=O)O)=C(SCCNC=N)C[C@H]12 [IMIPENEM ANHYDROUS]
MIC (Pseudomonas aeruginosa [1]): 2 µg/mL (≈ 6.68 µM)
MIC (Pseudomonas aeruginosa [2]): 2 µg/mL (≈ 6.68 µM)
MIC (Pseudomonas aeruginosa [3]): 2 µg/mL (≈ 6.68 µM)
MIC (Pseudomonas aeruginosa [4]): 1 µg/mL (≈ 3.34 µM)
MIC (Pseudomonas aeruginosa [5]): 2 µg/mL (≈ 6.68 µM)
MIC (Pseudomonas aeruginosa [6]): 16 µg/mL (≈ 53.4 µM)
MIC (Pseudomonas aeruginosa [7]): 8 µg/mL (≈ 26.7 µM)
MIC (Pseudomonas aeruginosa [8]): 16 µg/mL (≈ 53.4 µM)
MIC (Pseudomonas aeruginosa [9]): 16 µg/mL (≈ 53.4 µM)
MIC (Pseudomonas aeruginosa [10]): 16 µg/mL (≈ 53.4 µM)
MIC (Pseudomonas aeruginosa [11]): 16 µg/mL (≈ 53.4 µM)
MIC (Pseudomonas aeruginosa [12]): 16 µg/mL (≈ 53.4 µM)
MIC (Pseudomonas aeruginosa [13]): 16 µg/mL (≈ 53.4 µM)
MIC (Pseudomonas aeruginosa [14]): 16 µg/mL (≈ 53.4 µM)
Activity (Pseudomonas aeruginosa [31]): 57%
MIC (Pseudomonas aeruginosa [30]): 2 µg/mL (≈ 6.68 µM)

C[C@@H](O)[C@H]1C(=O)N2C(C(=O)O)=C(S[C@@H]3CN[C@H](C(=O)N(C)C)C3)[C@H](C)[C@H]12 [MEROPENEM]
MIC (Pseudomonas aeruginosa [1]): 0.5 µg/mL (≈ 1.3 µM)
MIC (Pseudomonas aeruginosa [2]): 2 µg/mL (≈ 5.22 µM)
MIC (Pseudomonas aeruginosa [3]): 2 µg/mL (≈ 5.22 µM)
MIC (Pseudomonas aeruginosa [4]): 1 µg/mL (≈ 2.61 µM)
MIC (Pseudomonas aeruginosa [5]): 2 µg/mL (≈ 5.22 µM)
MIC (Pseudomonas aeruginosa [6]): 1 µg/mL (≈ 2.61 µM)
MIC (Pseudomonas aeruginosa [7]): 2 µg/mL (≈ 5.22 µM)
MIC (Pseudomonas aeruginosa [8]): 2 µg/mL (≈ 5.22 µM)
MIC (Pseudomonas aeruginosa [9]): 8 µg/mL (≈ 20.9 µM)
MIC (Pseudomonas aeruginosa [10]): 8 µg/mL (≈ 20.9 µM)
MIC (Pseudomonas aeruginosa [11]): 8 µg/mL (≈ 20.9 µM)
MIC (Pseudomonas aeruginosa [12]): 4 µg/mL (≈ 10.4 µM)
MIC (Pseudomonas aeruginosa [13]): 4 µg/mL (≈ 10.4 µM)
MIC (Pseudomonas aeruginosa [14]): 4 µg/mL (≈ 10.4 µM)
Activity (Pseudomonas aeruginosa [31]): 52%
MIC (Pseudomonas aeruginosa [30]): 0.5 µg/mL (≈ 1.3 µM)

CCN1CCN(C(=O)N[C@@H](C(=O)N[C@@H]2C(=O)N3[C@@H]2SC(C)(C)[C@@H]3C(=O)O)c2ccccc2)C(=O)C1=O [PIPERACILLIN]
MIC (Pseudomonas aeruginosa [1]): 4 µg/mL (≈ 7.73 µM)
MIC (Pseudomonas aeruginosa [2]): 16 µg/mL (≈ 30.9 µM)
MIC (Pseudomonas aeruginosa [3]): 128 µg/mL (≈ 247 µM)
MIC (Pseudomonas aeruginosa [4]): 64 µg/mL (≈ 124 µM)
MIC (Pseudomonas aeruginosa [5]): 64 µg/mL (≈ 124 µM)
MIC (Pseudomonas aeruginosa [6]): > 256 µg/mL
MIC (Pseudomonas aeruginosa [7]): 4 µg/mL (≈ 7.73 µM)
MIC (Pseudomonas aeruginosa [8]): 4 µg/mL (≈ 7.73 µM)
MIC (Pseudomonas aeruginosa [9]): 4 µg/mL (≈ 7.73 µM)
MIC (Pseudomonas aeruginosa [10]): 32 µg/mL (≈ 61.8 µM)
MIC (Pseudomonas aeruginosa [11]): 64 µg/mL (≈ 124 µM)
MIC (Pseudomonas aeruginosa [12]): 64 µg/mL (≈ 124 µM)
MIC (Pseudomonas aeruginosa [13]): 64 µg/mL (≈ 124 µM)
MIC (Pseudomonas aeruginosa [14]): 64 µg/mL (≈ 124 µM)
MIC (Pseudomonas aeruginosa [30]): 64 µg/mL (≈ 124 µM)
